Source: PubChem
A selection: hits, their analogues and other compounds. The true share with any hit is near 1.9%.
core dimer inh – blocks dimerization of HCV core protein; inhibition, % at 5 µM; AID 1899; 300,000 compounds, 0.33% hits; TR-FRET GST/Flag-core106 dimerization, 1536-well;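 active = inhibition above the mean of all tested compounds plus 3 SD, set per screening campaign, cut at about 45% in these data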
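System: GST-tagged and Flag-tagged HCV core protein residues 1-106 / Input: core106 proteins, GST 13.5 nM and Flag 17 nM / Buffer or medium: KF-containing HEPES buffer, pH 7.45, DTT, CHAPS, BSA / Probe or stimulus: Eu-anti-GST and XL665-anti-Flag labelled anti-tag antibodies / Schedule: 4 h, 22.5 °C incubation / Technique: TR-FRET 671 and 617 nm emission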
EBNA-1 inhibitor – blocks EBNA-1 binding to DNA. EBNA-1 DNA binding, fluorescence polarization. 300,000 compounds, 0.34% hits. inhibition, % at 14.8 µM; in the data active = inhibition above about 28%
NS3 helicase inh – blocks Hepatitis C virus NS3 helicase unwinding | NS3 helicase DNA unwinding, Cy5 molecular beacon fluorescence | inhibition, % at 10.9 µM | 290,000 compounds, 0.56% hits | AID 1800;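 active = inhibition above the mean of all tested compounds plus 3 SD, set per campaign, cut at about 35% in these data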;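 note: 0% = DMSO wells and 100% = thioflavine S control wells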
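Compound dosing – single dose, 10.9 µM nominal final, DMSO 0.8% final · System – NS3 helicase fragment of HCV · Buffer or medium – MOPS pH 6.5, MgCl2, DTT, Tween20, BSA · Signal – Cy5 beacon fluorescence read at start and 1 h · Also added – annealed dual-labelled DNA beacon duplex, ATP-started · Schedule – 1 h at 25 °C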
ZTA counter – counter-screen for EBNA-1 inhibitors: inhibitors of Epstein-Barr virus ZTA; P03206; ZTA-DNA binding, fluorescence polarization; inhibition, % at 11 µM; 320,000 compounds, 0.15% hits; AID 2234; in the data active = inhibition above about 33%
Target sequence (P03206 whole entry, looked up): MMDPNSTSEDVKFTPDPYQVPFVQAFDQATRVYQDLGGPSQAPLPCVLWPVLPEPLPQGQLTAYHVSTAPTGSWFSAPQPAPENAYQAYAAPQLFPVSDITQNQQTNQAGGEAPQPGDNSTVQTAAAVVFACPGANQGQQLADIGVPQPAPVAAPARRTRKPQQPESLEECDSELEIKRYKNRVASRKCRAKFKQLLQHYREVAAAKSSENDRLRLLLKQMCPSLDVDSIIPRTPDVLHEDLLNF
PP1 inh – PP1-alpha (human) inhibition in PP5 counter-screen; P62136; purified PP1alpha, OMFP fluorescence; inhibition, % at 6.7 µM; 320,000 compounds, 0.9% hits; AID 2235;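 active = inhibition above the mean inhibition of all tested compounds plus 3 SD, computed separately for each screening campaign, cut at about 15% in these data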
Target sequence (P62136 whole entry, looked up): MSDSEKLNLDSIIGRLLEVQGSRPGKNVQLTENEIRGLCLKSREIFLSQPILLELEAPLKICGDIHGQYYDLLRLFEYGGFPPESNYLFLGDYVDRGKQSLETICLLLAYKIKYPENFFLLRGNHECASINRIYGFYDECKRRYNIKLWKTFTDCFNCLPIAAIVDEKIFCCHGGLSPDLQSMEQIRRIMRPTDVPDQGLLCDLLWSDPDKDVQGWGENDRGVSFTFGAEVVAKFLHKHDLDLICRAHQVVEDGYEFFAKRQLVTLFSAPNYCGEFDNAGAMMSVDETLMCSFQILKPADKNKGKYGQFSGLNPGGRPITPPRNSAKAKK
NS3 hel confirm – HCV NS3 helicase inhibition, confirmation assay. inhibition, % at 10.9 µM. shares compounds with NS3 helicase inh. NS3 helicase DNA unwinding, Cy5 molecular beacon fluorescence. 1,600 compounds, 31% hits;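 active = inhibition above the mean of all tested compounds plus 3 SD, cutoff set per campaign, cut at about 36% in these data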
DNA FID counter – intercalator displacement, NS3 helicase counter-screen. shares compounds with NS3 helicase inh. DNA fluorescent intercalator displacement, fluorescence. inhibition, % at 7.9 µM. 1,600 compounds, 4% hits; in the data active = inhibition above about 37%;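 note: 0% = vehicle and 100% = reference compound; higher means more displacement of ethidium bromide from the DNA hairpin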
Numbers without * were called inactive; / = no result shown.

SMILES	core dimer inh	EBNA-1 inhibitor	NS3 helicase inh	ZTA counter	PP1 inh	NS3 hel confirm	DNA FID counter
Cc1ccc(Sc2cc(C)nc(-c3ccccn3)n2)cc1	3	8	-8	14	10	/	/
O=C(Nc1ccc(Nc2ccncc2)cc1)c1ccc(Nc2ccnc3ccc([N+](=O)[O-])cc23)cc1	/	/	53*	/	/	78*	103*
CC(C)Nc1nc(NC(C)C)nc(Oc2ccc(=O)n(C)n2)n1	-3	12	-9	3	0	/	/
O=C(Nc1nc(-c2ccccc2)nc2ccccc12)c1ccc(F)cc1	11	4	-1	3	16*	/	/
Cc1cccc(/C=N/NC(=O)c2ccc(NC(=O)c3ccc(Cl)cc3)cc2)n1	-5	0	9	-8	15*	/	/
COc1ccc(CCNC(=O)C(=O)NCC2OCCN2S(=O)(=O)c2ccc(Br)cc2)cc1 (stereo not given)	4	5	-11	-26	1	/	/
COc1cccc(/C=N/NC(=O)c2oc3nc(-c4ccccc4)cc(-c4ccco4)c3c2N)c1	13	2	39*	7	5	2	-27
O=C(c1ccccc1)c1nn(-c2ccc(Cl)cc2)cc1C(=O)c1cc2ccccc2oc1=O	13	-13	4	-26	1	/	/
COc1ccc(CCNC(=O)CN(c2cc(C)cc(C)c2)S(=O)(=O)c2c(C)noc2C)cc1OC	10	5	3	3	-1	/	/
O=C(CN1CCN(c2ccc(O)cc2)CC1)N(C1CC1)C1CCS(=O)(=O)C1 (stereo not given)	/	/	/	-2	-7	/	/
O=C(NC1CCC(O)CC1)c1cccnc1Sc1ccccc1Cl (stereo not given)	8	18	3	9	-2	/	/
COc1ccc(C2C(C(=O)c3ccc(C)o3)=C(O)C(=O)N2Cc2ccco2)cc1OC (stereo not given)	2	-2	14	-7	1	/	/
O=C(NCc1cccc(F)c1F)C1CCC(=O)N(C2CCCCCC2)C1 (stereo not given)	-10	1	3	14	-8	/	/
O=C(COc1ccccc1)Nc1nnc(-c2ccc(F)cc2)o1	-23	3	60*	-5	11	-20	-15
CCOC(=O)Cn1c(=NC(=O)C2COc3ccccc3O2)sc2cc(S(N)(=O)=O)ccc21 (stereo not given)	19	4	56*	6	3	7	-26
O=C(Nc1nnc(C2=COCCO2)o1)c1cccc(Br)c1	-4	4	39*	-17	7	-8	4
CCOc1cc(/C=N/NC(=O)N/N=C/c2ccc(O)c(OCC)c2)ccc1O	-14	-7	/	2	-4	/	/
CC(=O)N1CCc2cc(S(=O)(=O)C(C)CC(=O)Nc3ccc(OC(F)(F)F)cc3)ccc21 (stereo not given)	-7	9	-2	7	-4	/	/
O=C(O)c1nc(-c2ccccc2)n(-c2ccccc2)n1	1	6	-3	6	7	/	/
O=C(O)C1=CC(=C(c2ccc(O)c(C(=O)O)c2)c2ccc(O)c(C(=O)O)c2)C=CC1=O	77*	93*	/	111*	82*	/	/
COc1cccc(/C=C2/C(=O)NN(c3ccc(Br)cc3)C2=O)c1O	/	/	38*	/	/	58*	8
CCCCCCCCCCCCN1C/C(=C\C(=O)OCC)c2ccccc2S1(=O)=O	-4	6	80*	9	-2	10	-22
Cc1cc(N=Cc2c(O)ccc3cc(Br)ccc23)no1	40	13	37*	14	1	-10	39*
O=C(CC(SCc1ccco1)c1ccc(O)cc1)c1cccs1 (stereo not given)	1	-2	69*	-18	1	0	-11
Cc1ccc2oc(-c3cccc(NC(=S)NC(=O)/C=C/c4ccco4)c3)nc2c1	57*	18	11	16	5	/	/
SMILES	core dimer inh	EBNA-1 inhibitor	NS3 helicase inh	ZTA counter	PP1 inh	NS3 hel confirm	DNA FID counter
COc1ccc(S(=O)(=O)N2CCN(Cc3ccccc3)CC2)cc1OC	/	/	97*	/	/	-13	-8
FC(F)(F)c1ccccc1NC(=S)NC1CCN(Cc2ccccc2)CC1	-2	-9	-13	8	0	/	/
COc1ccccc1CNC(=O)CS(=O)(=O)Cc1ccccc1	-2	4	3	13	-6	/	/
CCCCCN(C(=O)CCC(=O)OC(C)C(=O)NCc1ccccc1)c1c(N)n(CCCC)c(=O)[nH]c1=O (stereo not given)	1	-12	/	6	-8	/	/
CC(C)(C)OC(=O)N1CCC(CNC(=O)c2ccc(F)cc2F)CC1	0	-10	41*	-3	-4	-5	-6
COc1ccc(C2(CNC(=O)/C=C/c3ccco3)CCCC2)cc1OC	23	-5	38*	4	0	-1	-55
CCOc1cccc2sc(N(CCCN(C)C)C(=O)c3ccc(S(=O)(=O)N4CCc5ccccc5C4)cc3)nc12	-17	15	-44	-19	13	/	/
CC(=C\c1ccccc1)/C=C1/SC(=S)N(CCCC(=O)O)C1=O	/	/	59*	/	/	61*	-10
O=C(O)CSCC(=O)N(c1ccccc1)c1ccccc1	1	9	5	5	-4	/	/
O=C(Nc1nc2c(Cl)c(Cl)ccc2s1)C1CC1	-6	-3	41*	-2	1	2	-12
O=C(NCc1ccco1)c1ccc(N2CCCCC2)c([N+](=O)[O-])c1	1	4	50*	1	-3	-9	-11
N=C1/C(=C/c2ccc(OCc3ccccc3)cc2)C(=O)N=C2SC(CC(=O)N3CCOCC3)=NN12	7	6	25	-5	6	/	/
CC(C)(C)c1ccc(OCCC(=O)NCCc2ccc(S(N)(=O)=O)cc2)cc1	/	/	-9	/	/	/	/
CCCC[C@@H]1CNCCN1CCc1cccc2ccccc12	-31	7	/	-3	1	/	/
Cc1ccc(S(=O)(=O)c2c(N)n(/N=C/c3ccco3)c3nc4ccccc4nc23)cc1	18	12	3	-4	1	/	/
CCN(CC)CCCn1c2c(c(SCC(=O)Nc3ccc4c(c3)OCO4)nc1=O)CCC2	2	-4	/	-10	-3	/	/
C#CCN1C(=O)S/C(=C\c2ccc(-c3ccc(Cl)c(C(=O)O)c3)o2)C1=O	-9	6	40*	11	7	56*	-14
Cc1ccc(N2CC(C(=O)Nc3ccc(N4CCOCC4)cc3)CC2=O)cc1C (stereo not given)	-4	-10	39*	8	0	-6	-30
Cc1cccc(-c2nc3ccccc3c(=O)n2NC(=S)N(C)C)c1	-4	3	39*	-4	1	-1	-10
Cc1ccc(/C=c2\sc3nc(-c4ccccc4Br)nn3c2=O)o1	32	1	33	20	-3	/	/
Cc1cc(=O)n2c(c1C#N)SC1CCCCC12O (stereo not given)	7	13	55*	6	1	-12	0
